For four compounds, Drug metabolism and Ki results are on record in ChEMBL document CHEMBL3525985, “Regiospecificity and stereospecificity of human UDP-glucuronosyltransferases in the glucuronidation of estriol, 16-epiestriol, 17-epiestriol, and 13-epiestradiol” (Drug Metab Dispos, 2013).

For orientation: Ki means a measure of affinity in units of concentration, obtained from inhibition or displacement.

Common to all, as to format: ADME
Data set [1] concerns the target T1, UDP-glucuronosyltransferase 2B4 (Homo sapiens, UniProt P06133).
T1 sequence (P06133 whole entry): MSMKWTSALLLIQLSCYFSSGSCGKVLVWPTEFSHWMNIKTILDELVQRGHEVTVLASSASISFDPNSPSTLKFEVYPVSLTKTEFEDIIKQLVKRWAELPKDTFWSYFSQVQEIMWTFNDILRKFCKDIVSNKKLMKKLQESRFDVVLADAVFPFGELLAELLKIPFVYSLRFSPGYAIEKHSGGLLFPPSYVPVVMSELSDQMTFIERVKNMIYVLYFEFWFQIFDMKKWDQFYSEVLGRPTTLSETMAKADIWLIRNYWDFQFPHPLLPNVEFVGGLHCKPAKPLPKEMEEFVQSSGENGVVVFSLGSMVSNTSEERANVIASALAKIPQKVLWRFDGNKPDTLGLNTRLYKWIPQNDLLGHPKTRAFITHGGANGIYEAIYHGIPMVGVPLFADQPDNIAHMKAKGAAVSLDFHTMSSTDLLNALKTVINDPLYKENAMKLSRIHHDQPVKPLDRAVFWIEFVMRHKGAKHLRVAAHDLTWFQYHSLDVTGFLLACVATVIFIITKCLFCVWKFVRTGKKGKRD
Put plainly: Drug metabolism assessed as recombinant human C-terminal His-tagged UGT2B4-mediated 13-epiestradiol-17-glucuronide formation at 200 uM after 15 to 60 mins by HPLC analysis in presence of UDPGA. Particulars: recombinant enzyme. An outline of the steps:
(§1)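 Screening at a single substrate concentration of 200 μM, in triplicate. The reaction used 5 or 50 µg of UGT-enriched insect cell membranes in 50 mM phosphate pH 7.4 with 10 mM MgCl₂ and 5 mM UDPGA, 10% final DMSO. Incubation was 15–60 min at 37°C. Perchloric acid stopped the reaction and supernatants were analysed by HPLC. Controls lacked UDPGA. Rates were normalized to relative UGT expression level.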

In data set [2] the target is T2, UDP-glucuronosyltransferase 1A10 (Homo sapiens, UniProt Q9HAW8).
T2 sequence (Q9HAW8 whole entry): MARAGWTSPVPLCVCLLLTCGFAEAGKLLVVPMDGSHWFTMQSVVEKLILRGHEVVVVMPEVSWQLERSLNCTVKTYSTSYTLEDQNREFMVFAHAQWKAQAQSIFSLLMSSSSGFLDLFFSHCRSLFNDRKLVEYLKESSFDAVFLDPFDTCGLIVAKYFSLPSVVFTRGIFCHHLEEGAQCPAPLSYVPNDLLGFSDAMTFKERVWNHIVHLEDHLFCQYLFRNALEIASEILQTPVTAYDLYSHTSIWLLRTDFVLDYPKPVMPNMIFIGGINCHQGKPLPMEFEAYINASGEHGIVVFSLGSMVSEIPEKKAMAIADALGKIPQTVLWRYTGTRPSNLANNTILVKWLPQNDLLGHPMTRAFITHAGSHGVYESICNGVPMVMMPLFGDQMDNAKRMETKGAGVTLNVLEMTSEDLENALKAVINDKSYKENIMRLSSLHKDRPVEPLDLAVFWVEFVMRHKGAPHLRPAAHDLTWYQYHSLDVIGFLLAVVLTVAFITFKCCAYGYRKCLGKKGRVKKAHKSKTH
Kind of data set: Drug metabolism assessed as recombinant human C-terminal His-tagged UGT1A10-mediated estriol-3-glucuronide formation after 15 to 60 mins by Michaelis-Menten equation analysis in presence of UDPGA. Conditions: recombinant enzyme. An outline of the steps:
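For kinetics, the aglycone ranged from 0.2 to 300 μM in DMSO (10% final) with 5 mM UDPGA, 10 mM MgCl₂ and 50 mM phosphate pH 7.4. Enzyme was UGT-enriched insect cell membranes. Incubation was 15–60 min at 37°C, in triplicate, keeping substrate consumption ≤10%. Products were measured by HPLC and fitted to Michaelis-Menten. Rates were normalized to expression level.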

Data set [3] has as its target UDP-glucuronosyltransferase 1A7 (Homo sapiens, UniProt Q9HAW7). Put plainly: Drug metabolism assessed as recombinant human C-terminal His-tagged UGT1A7-mediated 16-epiestriol-3-glucuronide formation after 15 to 60 mins by Michaelis-Menten equation analysis in presence of UDPGA. Conditions: recombinant enzyme.
The target in data set [4] is T3, UDP-glucuronosyltransferase 2B7 (Homo sapiens, UniProt P16662).
T3 sequence (P16662 whole entry): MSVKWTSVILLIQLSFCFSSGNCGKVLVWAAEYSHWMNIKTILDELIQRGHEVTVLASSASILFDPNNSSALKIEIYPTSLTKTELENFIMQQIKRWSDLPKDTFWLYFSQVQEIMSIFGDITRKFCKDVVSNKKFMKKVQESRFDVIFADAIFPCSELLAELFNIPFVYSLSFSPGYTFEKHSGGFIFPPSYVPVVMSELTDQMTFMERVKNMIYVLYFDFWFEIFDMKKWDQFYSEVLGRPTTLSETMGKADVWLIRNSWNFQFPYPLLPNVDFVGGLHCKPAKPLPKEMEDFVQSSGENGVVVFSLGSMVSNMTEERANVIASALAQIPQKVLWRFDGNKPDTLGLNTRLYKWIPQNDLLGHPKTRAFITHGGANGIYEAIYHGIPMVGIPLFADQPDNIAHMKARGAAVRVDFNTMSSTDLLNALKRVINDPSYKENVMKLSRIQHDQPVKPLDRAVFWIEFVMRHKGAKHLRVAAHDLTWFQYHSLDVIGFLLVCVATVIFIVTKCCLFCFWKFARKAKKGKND
Kind of data set: Inhibition of recombinant human C-terminal His-tagged UGT2B7 after 15 to 60 mins by Michaelis-Menten equation analysis in presence of UDPGA. An outline of the steps:
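Kinetics with His-tagged UGT-enriched insect-cell membranes (5 or 50 µg): aglycone 0.2–300 µM in 10% DMSO, 5 mM UDPGA, 10 mM MgCl₂, 50 mM phosphate pH 7.4, 15–60 min at 37°C. Substrate consumption kept at or below 10%. Glucuronides quantified by HPLC in triplicate, rates normalized to expression, and data fitted to Michaelis-Menten.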

The target in data set [5] is T4, UDP-glucuronosyltransferase 2A1 (Homo sapiens, UniProt P0DTE4).
T4 sequence (P0DTE4 whole entry): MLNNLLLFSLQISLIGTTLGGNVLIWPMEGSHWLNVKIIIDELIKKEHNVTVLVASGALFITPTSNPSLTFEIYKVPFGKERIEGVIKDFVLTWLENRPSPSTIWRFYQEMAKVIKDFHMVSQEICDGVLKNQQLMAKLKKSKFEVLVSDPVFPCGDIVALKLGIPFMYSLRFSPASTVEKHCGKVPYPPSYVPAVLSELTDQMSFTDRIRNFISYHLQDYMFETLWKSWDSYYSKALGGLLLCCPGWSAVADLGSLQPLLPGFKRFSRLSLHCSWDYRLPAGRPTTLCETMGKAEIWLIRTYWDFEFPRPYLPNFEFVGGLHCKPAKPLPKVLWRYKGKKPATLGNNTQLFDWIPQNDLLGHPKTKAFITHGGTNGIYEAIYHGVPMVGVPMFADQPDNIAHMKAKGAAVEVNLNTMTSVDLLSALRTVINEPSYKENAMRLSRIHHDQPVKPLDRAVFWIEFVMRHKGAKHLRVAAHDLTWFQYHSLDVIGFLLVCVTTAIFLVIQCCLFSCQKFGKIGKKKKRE
Kind of data set: Drug metabolism assessed as recombinant human C-terminal His-tagged UGT2A1-mediated 17-epiestriol-16-glucuronide formation at 200 uM after 15 to 60 mins by HPLC analysis in presence of UDPGA. Particulars: recombinant enzyme. An outline of the steps: as §1

UDP-glucuronosyltransferase 1A7, sequence (Q9HAW7 whole entry): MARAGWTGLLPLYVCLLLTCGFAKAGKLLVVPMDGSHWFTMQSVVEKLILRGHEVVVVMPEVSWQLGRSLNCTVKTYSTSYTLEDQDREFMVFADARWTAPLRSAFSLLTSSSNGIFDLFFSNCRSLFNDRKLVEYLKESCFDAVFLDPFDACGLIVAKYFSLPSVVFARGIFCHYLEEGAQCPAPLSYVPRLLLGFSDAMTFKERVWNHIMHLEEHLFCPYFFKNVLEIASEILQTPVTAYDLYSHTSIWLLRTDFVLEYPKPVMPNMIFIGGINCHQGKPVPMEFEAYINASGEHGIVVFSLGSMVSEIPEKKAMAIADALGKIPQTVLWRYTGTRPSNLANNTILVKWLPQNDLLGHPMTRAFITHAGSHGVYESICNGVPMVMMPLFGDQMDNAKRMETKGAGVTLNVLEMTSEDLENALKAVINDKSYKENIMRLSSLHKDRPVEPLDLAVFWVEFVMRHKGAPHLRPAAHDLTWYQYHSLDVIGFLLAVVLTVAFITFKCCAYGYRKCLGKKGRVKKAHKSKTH

On to `C[C@@]12CC[C@@H]3c4ccc(O)cc4CC[C@H]3[C@@H]1CC[C@@H]2O`, for which the Drug metabolism entry in data set [1] was “metabolite_detected”.

As to `C[C@]12CC[C@@H]3c4ccc(O)cc4CC[C@H]3[C@@H]1C[C@@H](O)[C@@H]2O` [ESTRIOL], in data set [2], the Drug metabolism is on record as 840 pmol/min/mg.

Turning to `C[C@]12CC[C@@H]3c4ccc(O)cc4CC[C@H]3[C@@H]1C[C@H](O)[C@@H]2O` [EPIESTRIOL], the Drug metabolism in data set [3] came out at 0.5 pmol/min/mg. In addition, the Ki in data set [4] is 162 µM.

`C[C@]12CC[C@@H]3c4ccc(O)cc4CC[C@H]3[C@@H]1C[C@@H](O)[C@H]2O`: the Drug metabolism entry in data set [5] is reported as “metabolite_detected”.
